ChEMBL document CHEMBL4368901 (J Med Chem, 2019)
Calls of active or inactive are those of the source. The rule behind the calls is not given here.

What was measured:
[1] = Inhibition of GDH (unknown origin) using NADP+ and glutamate as substrate preincubated for 0.5 hrs followed by substrate addition and measured after 1 hr by EZMTT reagent-based UV-Vis absorbance assay; set-up: species or system Homo sapiens
[2] = test system: A549; assay: Antiproliferative activity against human A549 cells after 5 days by EZMTT reagent-based assay; assay type: functional, cell-based; conditions: A549, 120 h
[3] = target: T1, Glutaminase kidney isoform, mitochondrial (Homo sapiens, UniProt O94925); assay: Inhibition of human KGA preincubated for 15 to 30 mins followed by substrate addition and measured after 3 to 4 hrs by GDH-EZMTT reagent-based GDH coupled assay
T1 sequence (O94925 whole entry): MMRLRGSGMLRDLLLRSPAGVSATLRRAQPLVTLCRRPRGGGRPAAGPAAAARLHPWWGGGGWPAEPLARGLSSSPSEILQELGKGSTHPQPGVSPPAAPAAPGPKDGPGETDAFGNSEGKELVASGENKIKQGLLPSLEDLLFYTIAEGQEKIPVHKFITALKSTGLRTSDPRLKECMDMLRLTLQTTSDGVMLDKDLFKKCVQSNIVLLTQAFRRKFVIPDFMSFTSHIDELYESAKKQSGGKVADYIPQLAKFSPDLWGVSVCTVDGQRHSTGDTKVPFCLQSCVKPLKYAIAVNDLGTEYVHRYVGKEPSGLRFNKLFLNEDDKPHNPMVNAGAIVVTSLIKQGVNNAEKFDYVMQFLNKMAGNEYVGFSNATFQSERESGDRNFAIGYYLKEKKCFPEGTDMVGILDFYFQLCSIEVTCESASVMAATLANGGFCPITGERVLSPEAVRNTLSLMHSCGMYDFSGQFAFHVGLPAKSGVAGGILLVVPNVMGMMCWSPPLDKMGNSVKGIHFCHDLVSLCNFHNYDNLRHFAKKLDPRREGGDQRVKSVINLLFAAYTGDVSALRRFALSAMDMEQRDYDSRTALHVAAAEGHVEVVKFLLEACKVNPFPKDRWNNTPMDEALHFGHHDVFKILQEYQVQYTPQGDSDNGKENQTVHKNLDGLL

[4] = test system: A549; assay: Antiproliferative activity against human A549 cells after 5 days by EZMTT reagent-based assay relative to control; assay type: functional
[5] = test system: H22; assay: Antitumor activity against mouse H22 cells transplanted in ICR mouse assessed as reduction in tumor weight at 10 mg/kg, sc administered once daily for 10 consecutive days relative to control; assay type: functional; set-up: scale not given: the % may be the effect or the level left
Outline: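 H22 liver cancer model in young SPF ICR mice, n=10 per group. Compound given subcutaneously once daily at 10 mg/kg, 10 injections; the control group received N.S. End-point tumour size and weight, body weight and survival were recorded. Treated groups were compared with control by unpaired t test.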

[6] = Retention time of compound in mouse liver microsomes at 50 uM by LC-MS/MS analysis; assay type: ADME, Microsome
[7] = Metabolic stability in ICR mouse blood after 2 hrs by HPLC analysis; assay type: ADME, tissue-based
Outline: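 Compound was incubated in blood for 2 h and its remaining concentration was quantified by HPLC.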

[8] = Metabolic stability in mouse liver microsomes at 50 uM after 4 hrs in presence of NADPH by HPLC analysis; assay type: ADME, Microsome; conditions: read-out: Stability
Outline: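 Compound was incubated with mouse liver microsomes for 4 h, with coumarin as the control. The remaining level was quantified by HPLC using UV absorbance at 254 nm.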

[9] = test system: H22; assay: Antitumor activity against mouse H22 cells transplanted in ICR mouse assessed as induction of foam-like histiocytic reaction at tumor region at 10 mg/kg, sc administered once daily for 10 consecutive days by hematoxylin and eosin staining-based assay; assay type: functional, organism-based
[10] = test system: H22; assay: Antitumor activity against mouse H22 cells transplanted in ICR mouse assessed as induction of tumor deterioration at 10 mg/kg, sc administered once daily for 10 consecutive days by hematoxylin and eosin staining-based assay; assay type: functional, organism-based
[11] = test system: CAKI-1; assay: Antiproliferative activity against human Caki1 cells after 5 days by EZMTT reagent-based assay; assay type: functional, cell-based; conditions: CAKI-1, 120 h
[12] = test system: H22; assay: Antiproliferative activity against mouse H22 cells after 5 days by EZMTT reagent-based assay relative to control; assay type: functional
[13] = test system: CAKI-1; assay: Antiproliferative activity against human Caki1 cells after 5 days by EZMTT reagent-based assay relative to control; assay type: functional
[14] = test system: H22; assay: Antiproliferative activity against mouse H22 cells after 5 days by EZMTT reagent-based assay; assay type: functional, cell-based; conditions: H22, 120 h
[15] = test system: H22; assay: Antitumor activity against mouse H22 cells transplanted in ICR mouse assessed as induction of inflammatory cell infiltration at tumor region at 10 mg/kg, sc administered once daily for 10 consecutive days by hematoxylin and eosin staining-based assay; assay type: functional, organism-based
[16] = test system: HCT-116; assay: Antiproliferative activity against human HCT116 cells after 5 days by EZMTT reagent-based assay relative to control; assay type: functional
[17] = Drug level in tumor of mouse H22 cells transplanted ICR mouse at 10 mg/kg, sc administered once daily for 10 consecutive days by HPLC analysis; assay type: ADME, organism-based, Neoplasm; conditions: in vivo
Outline: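 Compound accumulation was measured in end-point tumours from H22-bearing ICR mice after once-daily subcutaneous 10 mg/kg dosing, 10 injections. Tumour content was analysed by HPLC.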

[18] = test system: H22; assay: Antitumor activity against mouse H22 cells transplanted in ICR mouse assessed as induction of scattered deformed nuclei at tumor region at 10 mg/kg, sc administered once daily for 10 consecutive days by hematoxylin and eosin staining-based assay; assay type: functional, organism-based
[19] = test system: H22; assay: Antitumor activity against mouse H22 cells transplanted in ICR mouse assessed as induction of fibrous hyperplasia at tumor region at 10 mg/kg, sc administered once daily for 10 consecutive days by hematoxylin and eosin staining-based assay; assay type: functional, organism-based
[20] = test system: HCT-116; assay: Antiproliferative activity against human HCT116 cells after 5 days by EZMTT reagent-based assay; assay type: functional, cell-based; conditions: HCT-116, 120 h
[21] = Drug uptake in human Caki1 cells after 24 hrs using gold nanoparticles by microspectrometric based Raman spectra assay; assay type: ADME, cell-based; conditions: caki-1, 24 h
Outline: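 Compound was premixed 1:1 with nanogold particles, at up to 2 µM. Glutamine-dependent Caki-1 cells were treated for 3, 9, 16 and 24 h, then SERS spectra were collected. Signal at 1352 cm^-1 served as the compound marker for cellular concentration.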

[22] = Drug uptake in human Caki1 cells up to 2 uM after 24 hrs without gold nanoparticles by microspectrometric analysis based Raman spectra assay; assay type: ADME, cell-based; conditions: caki-1, 24 h
[23] = test system: A549; assay: Induction of ROS generation in human A549 cells at 10 uM after 12 hrs by DCFH-DA staining-based fluorescence microscopic analysis; assay type: functional, cell-based
Outline: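 A549 cells were seeded at 10000 per well and exposed to compound at 0, 3 or 10 µM for 12 h. ROSUP at 100 µg/ml served as the positive control, alongside untreated cells. ROS was then assessed.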

Compound	IC50 [1] [µM]	IC50 [2] [µM]	IC50 [3] [µM]	Imax [4] [%]	further results
Cn1cc(CC(=O)Nc2nnc(CCSCCc3nnc(N)s3)s2)c2ccccc21	> 13	> 13	1.4	–	–
COc1ccc2c(c1)c(CC(=O)Nc1nnc(CCCCc3ccc(NC(=O)Cc4cccc(OC(F)(F)F)c4)nn3)[se]1)cn2C	> 13	0.01	0.01	90	Activity [5]: 40%; Retention_time [6]: 10.7 min; Stability [7]: Stable; remaining at 4 h, 50 µM [8]: 30%; Activity [9]: Active; Activity [10]: Active; IC50 [11]: 0.02 µM; Imax [12]: 70%; Imax [13]: 90%; IC50 [14]: 4.05 µM; Activity [15]: Active; Imax [16]: 92%; Drug uptake [17]: Active; Activity [18]: Active; Activity [19]: Active; IC50 [20]: 0.02 µM
Cn1cc(CC(=O)Nc2nnc(CCCCc3ccc(NC(=O)Cc4cccc(OC(F)(F)F)c4)nn3)[se]2)c2ccccc21	> 13	0.017	–	80	IC50 [11]: 0.014 µM; Imax [12]: 10%; Imax [13]: 90%; IC50 [14]: > 10 µM; Imax [16]: 92%; IC50 [20]: 0.009 µM
Cn1cc(CC(=O)Nc2nnc(CCSCCc3nnc(NC(=O)Cc4cn(C)c5ccccc45)[se]3)[se]2)c2ccccc21	> 13	0.11	–	81	Drug uptake [21]: Dose-dependent effect; IC50 [11]: 0.4 µM; Imax [12]: 71%; Drug uptake [22]: Not Active; Imax [13]: 87%; IC50 [14]: 1.38 µM; Imax [16]: 94%; IC50 [20]: 0.32 µM
Nc1nnc(CCSCCc2nnc(NC(=O)Cc3ccccc3)[se]2)[se]1	> 13	> 13	2.8	–	–
Nc1nnc(CCSCCc2nnc(NC(=O)Cc3ccccc3)s2)s1	> 13	> 13	–	–	–
Cn1cc(CC(=O)Nc2nnc(CCSCCc3nnc(N)[se]3)[se]2)c2ccccc21	> 13	> 13	1.1	–	Drug uptake [21]: Dose-dependent effect; Drug uptake [22]: Not Active
COc1ccc(Nc2nnc(CCSCCc3nnc(Nc4ccc(OC)cc4)[se]3)[se]2)cc1	> 13	> 13	> 13	0	–
Nc1nnc(CCSCCc2nnc(NC(=O)CC34CC5CC(CC(C5)C3)C4)[se]2)[se]1	> 13	5	0.3	60	–
Cn1ccc(CC(=O)Nc2nnc(CCSCCc3nnc(N)s3)s2)c1	> 13	> 13	5.1	–	–
Cn1ccc(CC(=O)Nc2nnc(CCSCCc3nnc(NC(=O)Cc4ccn(C)c4)[se]3)[se]2)c1	> 13	1	–	82	–
O=C(Cc1cccc(OC(F)(F)F)c1)Nc1ccc(CCCCc2nnc(NC(=O)Cn3cc(F)c(=O)[nH]c3=O)[se]2)nn1	> 13	0.46	0.02	91	Activity [23]: Active
O=C(Cc1ccccc1)Nc1nnc(CCSCCc2nnc(NC(=O)Cc3ccccc3)[se]2)[se]1	> 13	0.23	–	82	–
